According to PMC6420784 (Clinical lung cancer, 2018):
Where “and” joins values, the source holds several entries; their conditions need not be identical. Identical values can stand only once. Marks after values point to notes of the source that are not given here. Each block holds one compound with its values, some of them ahead of it.

Experiments:
[1] = Plasma pharmacokinetics of momelotinib and M-21; format: in vivo, human; conditions: for Cmax and AUCtau with b.i.d. dosing: across 100 mg and 150 mg dose levels (dose levels 2B, 3, and I); for dose proportionality of Cmax and AUCtau: day 15 of cycle 1, between dose level 1 (100 mg q.d.) and dose level 2A (200 mg q.d.); for Cmax / Tmax / half-life: human, oral; for Cmax: mean (%CV); for Cmax / Tmax / half-life / AUCtau, mean (%CV): momelotinib in plasma; for Tmax: median (Q1, Q3); for half-life: t1/2, median (Q1, Q3)
[2] = test system: KRAS-mutated metastatic NSCLC; experiment: Phase Ib efficacy: tumor response per RECIST, PFS, OS; format: in vivo, human; conditions: all 21 patients, n = 10
Summary of the method: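 Open-label, nonrandomized phase Ib in platinum-treated, refractory KRAS-mutated metastatic NSCLC (ECOG 0–1, measurable disease). Patients dosed until progression, unacceptable toxicity, consent withdrawal or refusal. CT at baseline and every 8 weeks, scored by RECIST 1.1. DCR at week 8 (CR+PR+SD) and ORR (CR+PR) given per dose level with Clopper–Pearson 90% CIs. PFS and OS by Kaplan–Meier. All enrolled patients analysed.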

[3] = test system: patients with KRAS-mutated metastatic NSCLC; experiment: Phase Ib safety: adverse events, dose-limiting toxicities, MTD; format: in vivo, human; conditions: for patients with AEs leading to dose interruptions or dose modifications: all dose levels, of the named drug
Summary of the method: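 Two 3 + 3 escalations. First, JAK/TBK1 inhibitor 100–200 mg q.d. or b.i.d. with MEK1/2 inhibitor 1.0 mg q.d. (level −1: 100 mg with 0.5 mg). Then MEK inhibitor 1.5 and 2.0 mg q.d. at the other drug's MTD. DLTs scored over the first 28-day cycle. MTD was the level below that with ≥2 DLTs. AEs recorded from first dose to 30 days post-dose, coded by MedDRA 19.1 and graded by CTCAE 4.03.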

[4] = test system: myelofibrosis patients; conditions: once daily (q.d.), previously established; cited from earlier work
[5] = test system: previously treated KRAS-mutated advanced NSCLC; conditions: single-agent trametinib 2.0 mg q.d., 10 of 86 patients; cited from earlier work
[6] = plasma, day 15 of cycle 1, M1: momelotinib 100 mg q.d. with trametinib 1.0 mg q.d.
[7] = plasma, day 15 of cycle 1, M2A: momelotinib 200 mg q.d. with trametinib 1.0 mg q.d.
[8] = plasma, day 15 of cycle 1, M2B: momelotinib 100 mg b.i.d. with trametinib 1.0 mg q.d.
[9] = plasma, day 15 of cycle 1, M3: momelotinib 150 mg b.i.d. with trametinib 1.0 mg q.d.
[10] = plasma, day 15 of cycle 1, TI: momelotinib 150 mg b.i.d. with trametinib 1.5 mg q.d.

Cmax and AUCtau with b.i.d. dosing [1]: similar
dose proportionality of Cmax and AUCtau [1]: more than dose-proportional increases
M-21/Momelotinib Ratio, AUCtau, mean (%CV) [1, 6]: 2.6 (44.6)
M-21/Momelotinib Ratio, Cmax, mean (%CV) [1, 6]: 2.2 (52.0)
M-21/Momelotinib Ratio, AUCtau, mean (%CV) [1, 7]: 1.7 (52.8)
M-21/Momelotinib Ratio, Cmax, mean (%CV) [1, 7]: 1.2 (47.2)
M-21/Momelotinib Ratio, Cmax, mean (%CV) [1, 8]: 1.7 (38.3)
M-21/Momelotinib Ratio, AUCtau, mean ([1]; plasma, day 15 of cycle 1, M2B: momelotinib 100 mg b.i.d. with trametinib 1.0 mg q.d., n = 1): 2.7^c
M-21/Momelotinib Ratio, AUCtau, mean (%CV) [1, 9]: 1.3 (40.3)
M-21/Momelotinib Ratio, Cmax, mean (%CV) [1, 9]: 1.3 (25.8)
M-21/Momelotinib Ratio, AUCtau, mean (%CV) [1, 10]: 1.4 (20.6)
M-21/Momelotinib Ratio, Cmax, mean (%CV) [1, 10]: 1.1 (13.7)
SMILES: N#CCNC(=O)c1ccc(-c2ccnc(Nc3ccc(N4CCOCC4=O)cc3)n2)cc1 [M-21]

SMILES: N#CCNC(=O)c1ccc(-c2ccnc(Nc3ccc(N4CCOCC4)cc3)n2)cc1 [Momelotinib, momelotinib]
patients who discontinued because of PD [2]: 47.6%
Cmax and AUCtau with b.i.d. dosing [1]: similar
dose proportionality of Cmax and AUCtau [1]: more than dose-proportional increases
maximum momelotinib plasma concentrations ([1]; discussion summary): approximately 300 ng/mL
maximum momelotinib plasma concentrations ([1]; equal to approximately 300 ng/mL): 0.72 µmol/L
Cmax [1, 6]: 136 ng/mL
Cmax [1, 7]: 572 ng/mL
Cmax [1, 8]: 318 ng/mL
Cmax [1, 9]: 290 ng/mL
Cmax [1, 10]: 359 ng/mL
Tmax [1, 6]: 1.9 h
Tmax [1, 7]: 2 h
Tmax [1, 8]: 0.9 h
Tmax [1, 9]: 1.1 h
half-life [1, 6]: 6.9 h
half-life [1, 7]: 8.7 h
half-life [1, 8]: 8.3 h
half-life [1, 9]: 6.1 h
AUCtau, mean (%CV) ([1]; day 15 of cycle 1, M1: momelotinib 100 mg q.d. with trametinib 1.0 mg q.d.): 774.3 (47.1) ng/mL/h
AUCtau, mean (%CV) ([1]; day 15 of cycle 1, M2A: momelotinib 200 mg q.d. with trametinib 1.0 mg q.d.): 3901.9 (48.2) ng/mL/h
AUCtau, mean (%CV) ([1]; day 15 of cycle 1, M2B: momelotinib 100 mg b.i.d. with trametinib 1.0 mg q.d.): 2568.3 (53.0) ng/mL/h
AUCtau, mean (%CV) ([1]; day 15 of cycle 1, M3: momelotinib 150 mg b.i.d. with trametinib 1.0 mg q.d.): 2214.1 (71.5) ng/mL/h
AUCtau, mean (%CV) ([1]; day 15 of cycle 1, TI: momelotinib 150 mg b.i.d. with trametinib 1.5 mg q.d.): 1871.1 (8.2) ng/mL/h
patients who discontinued because of AEs ([3]; all 21 patients, n = 9): 42.9%
patients with AEs leading to dose interruptions or dose modifications [3]: 47.6%
maximum tolerated dose (MTD) of momelotinib ([3]; b.i.d., in combination with trametinib 1.0 mg q.d. (dose level M3)): 150 mg
MTD of momelotinib as a single agent [4]: 200 mg

SMILES: CC(=O)Nc1cccc(-n2c(=O)n(C3CC3)c(=O)c3c(Nc4ccc(I)cc4F)n(C)c(=O)c(C)c32)c1 [trametinib]
PR [5]: 11.6%
patients with AEs leading to dose interruptions or dose modifications [3]: 52.4%
maximum tolerated dose (MTD) of trametinib ([3]; q.d., in combination with momelotinib 150 mg b.i.d. (dose level M3)): 1.0 mg and 1 mg
